Reference: ChEMBL document CHEMBL1154198, “Chemical genetics of Plasmodium falciparum” (Nature, 2010)

What was measured:
[1] = ST_JUDE: Cytotoxicity using luciferase to measure ATP as an indicator of the viability of human foreskin fibroblast cells (BJ); format: toxicity, cell-based
[2] = system: Toxoplasma gondii; test: ST_JUDE: Growth inhibition of to Toxoplasma gondii, in human U-2OS cells, as measured by luciferase.; format: functional, organism-based; conditions: RH, U2OS
Procedure, shortened: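 T. gondii parasites engineered to express luciferase; drug sensitivity read by luminescence.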

[3] = system: Plasmodium falciparum; test: ST_JUDE: Cytotoxicity against Plasmodium falciparum D10 transfected with yeast DHOD; format: functional, organism-based
[4] = system: Leishmania major; test: ST_JUDE: Cytotoxicity using Alamar Blue to measure viability of Leishmania major; format: functional, organism-based
Procedure, shortened: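 L. major promastigotes; drug susceptibility read with Alamar Blue.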

[5] = ST_JUDE: Cytotoxicity using luciferase to measure ATP as an indicator of the viability of human epithelial embryonic kidney cells (HEK293); format: toxicity, cell-based
[6] = system: Plasmodium falciparum; test: ST_JUDE: Cytotoxicity against Plasmodium falciparum 3D7; format: functional, organism-based
Procedure, shortened: (§1)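 Asexual P. falciparum grown in human erythrocytes, exposed to compounds for 72 h, and growth read as the DNA quantity in treated versus control cultures. Dose-response run at 12 concentrations from 10 μM to 5 nM.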

[7] = system: Plasmodium falciparum; test: ST_JUDE: Cytotoxicity against Plasmodium falciparum W2; format: functional, organism-based
[8] = system: Plasmodium falciparum; test: ST_JUDE: Cytotoxicity against Plasmodium falciparum Dd2; format: functional, organism-based
[9] = system: Plasmodium falciparum; test: ST_JUDE: Plasmodium falciparum 3D7 EC50 (uM) as measured by SYBR green dye; format: functional, organism-based
[10] = system: Trypanosoma brucei; test: ST_JUDE: Cytotoxicity using luciferase to measure ATP as an indicator of the viability of Trypanosoma brucei; format: functional, organism-based
[11] = system: Plasmodium falciparum; test: ST_JUDE: Cytotoxicity against Plasmodium falciparum V1/S; format: functional, organism-based
[12] = ST_JUDE: Cytotoxicity using luciferase to measure ATP as an indicator of the viability of human epithelial hepatocellular carcinoma cells (HepG2); format: toxicity, cell-based
[13] = system: Plasmodium falciparum; test: ST_JUDE: Cytotoxicity against Plasmodium falciparum K1; format: functional, organism-based; procedure, shortened: as §1
[14] = ST_JUDE: Cytotoxicity using luciferase to measure ATP as an indicator of the viability of human Burkitt''s lymphoma lymphoblast cells (Raji); format: toxicity, cell-based
[15] = system: Plasmodium falciparum; test: ST_JUDE: Cytotoxicity against Plasmodium falciparum SB-A6; format: functional, organism-based
[16] = system: Plasmodium falciparum; test: ST_JUDE: Plasmodium falciparum K1 EC50 (uM) as measured by SYBR green dye; format: functional, organism-based

Structure (SMILES) | EC50 [1] | EC50 [2] | EC50 [3] | EC50 [4] | EC50 [5] | EC50 [6] | EC50 [7] | EC50 [8] | EC50 [9] | EC50 [10] | EC50 [11] | EC50 [12] | EC50 [13] | EC50 [14] | EC50 [15] | EC50 [16]
CCc1ccccc1NC(=O)C1c2ccccc2C(=O)N(CC(C)C)C1c1cccs1 (stereo not drawn) | > 43 µM | > 23.6 µM | 1.08 µM | > 18.4 µM | > 43 µM | 0.938 µM | 0.679 µM | 1.21 µM | 0.511 µM | 12.9 µM | 1.15 µM | > 43 µM | 1.08 µM | > 43 µM | 1.01 µM | 0.526 µM
CCCO/C(O)=C1\C(C)=NC2=C(C(=O)CC(c3ccc(OC)c(OC)c3)C2)C1c1cccc(Cl)c1 (stereo not drawn) | > 37.7 µM | > 20.7 µM | 0.331 µM | > 16.2 µM | > 37.7 µM | 0.732 µM | 0.586 µM | 1.02 µM | 0.535 µM | 5.15 µM | 0.518 µM | > 37.7 µM | 0.425 µM | > 37.7 µM | 0.199 µM | 0.188 µM
CCOC(=O)C1(Cc2cccc(C(F)(F)F)c2)CCN(Cc2ccccc2O)CC1 | > 41.3 µM | > 22.6 µM | 0.743 µM | > 17.7 µM | > 41.3 µM | 1.33 µM | 0.726 µM | 0.345 µM | 0.389 µM | 11.7 µM | 0.486 µM | > 41.3 µM | 0.368 µM | > 41.3 µM | 0.858 µM | 0.0576 µM
Oc1ccc(Br)cc1CN1CCN(Cc2ccccc2F)CC1 | > 36.1 µM | > 19.8 µM | 3.66 µM | > 15.5 µM | > 36.1 µM | 2.06 µM | 1.61 µM | 1.79 µM | 0.719 µM | 27.2 µM | 0.936 µM | > 36.1 µM | 0.745 µM | > 36.1 µM | 2.77 µM | 0.334 µM
COc1ccc(NC(=O)C2c3ccccc3C(=O)N(CC(C)C)C2c2cccs2)cc1Cl (stereo not drawn) | > 40.4 µM | > 22.1 µM | 0.133 µM | > 17.3 µM | > 40.4 µM | 0.117 µM | 0.555 µM | 0.167 µM | 0.119 µM | 2.63 µM | 0.244 µM | > 40.4 µM | 0.134 µM | > 40.4 µM | 0.15 µM | 0.139 µM
COc1ccc(O)c(CN2CCN(c3cc(C)ccc3C)CC2)c1 | > 35.5 µM | > 19.4 µM | 1.23 µM | > 15.2 µM | > 35.5 µM | 2.2 µM | 0.566 µM | 0.741 µM | 1.37 µM | > 34 µM | 0.659 µM | > 35.5 µM | 0.992 µM | > 35.5 µM | 1.29 µM | 0.488 µM
Cc1c2[nH]c3ccccc3c2c2c([n+]1C)CC(C)(C)CC2 | > 55.5 µM | > 30.4 µM | 1.35 µM | 0.48 µM | > 55.5 µM | 3.19 µM | 0.154 µM | 0.921 µM | 0.896 µM | 13.6 µM | 3.33 µM | > 55.5 µM | 3.52 µM | > 55.5 µM | 1.04 µM | 1.4 µM
Cc1ccc(C2(c3ccc(C)cc3)CC2C(=O)Nc2ccc([N+](=O)[O-])cc2O)cc1 (stereo not drawn) | 11 µM | > 21.1 µM | 1.6 µM | > 16.5 µM | 11.4 µM | 1.01 µM | 1.83 µM | 2.09 µM | 0.658 µM | 4.78 µM | 1.26 µM | 10.7 µM | 0.741 µM | 10.6 µM | 1.83 µM | 0.582 µM
CCCN(C(=O)C(=O)Nc1ccc2nc3n(c(=O)c2c1)CCCCC3)c1ccc(OCC)cc1 | > 47.3 µM | > 25.9 µM | 0.22 µM | > 20.2 µM | > 47.3 µM | 0.49 µM | 0.334 µM | 0.7 µM | 0.673 µM | > 45.3 µM | 0.215 µM | > 47.3 µM | 0.326 µM | > 47.3 µM | 0.346 µM | 0.289 µM
Cc1cccc(N2CCN(Cc3ccccc3O)CC2)c1C | > 32.7 µM | > 17.9 µM | 0.813 µM | > 14 µM | > 32.7 µM | 0.976 µM | 0.951 µM | 0.626 µM | 1.07 µM | > 31.3 µM | 0.403 µM | > 32.7 µM | 0.355 µM | > 32.7 µM | 0.0295 µM | 0.531 µM
CC[n+]1c(/C=C/c2ccc(N(C)C)cc2)ccc2cc(OC)ccc21 | > 23.2 µM | > 12.7 µM | 0.372 µM | 0.0005 µM | > 23.2 µM | 0.247 µM | 0.0922 µM | 0.174 µM | 1.69 µM | 0.343 µM | 0.43 µM | 2.99 µM | 0.471 µM | 0.529 µM | 0.702 µM | 0.707 µM
CCN(CC)c1ccc(/C=C/c2ccc3ccc(OC)cc3[n+]2CC)cc1 | > 16.8 µM | 4.17 µM | 0.308 µM | 0.0024 µM | > 16.8 µM | 0.422 µM | 0.304 µM | 0.229 µM | 1.13 µM | 0.441 µM | 0.413 µM | 1.92 µM | 0.419 µM | 0.484 µM | 0.449 µM | 0.803 µM
CC(C)c1ccc(CNCC(O)c2ccccc2)cc1 (stereo not drawn) | > 52.9 µM | > 29 µM | 4.1 µM | > 22.6 µM | 34.5 µM | 2.4 µM | 1.68 µM | 2.25 µM | 1.35 µM | 14.4 µM | 1.15 µM | > 52.9 µM | 0.992 µM | 23.2 µM | 4.3 µM | 0.439 µM
